Values after ≈ are worked out from the molar mass of the structure shown.
How the values were obtained:
[1] = biological target: T1, Glucose-dependent insulinotropic receptor (Homo sapiens, UniProt Q8TDV5); assay: Agonist activity at human GPR119 expressed in HEK293 cells assessed as intracellular cAMP accumulation after 30 mins by HTRF assay; type: functional, cell-based
T1 sequence (Q8TDV5 whole entry): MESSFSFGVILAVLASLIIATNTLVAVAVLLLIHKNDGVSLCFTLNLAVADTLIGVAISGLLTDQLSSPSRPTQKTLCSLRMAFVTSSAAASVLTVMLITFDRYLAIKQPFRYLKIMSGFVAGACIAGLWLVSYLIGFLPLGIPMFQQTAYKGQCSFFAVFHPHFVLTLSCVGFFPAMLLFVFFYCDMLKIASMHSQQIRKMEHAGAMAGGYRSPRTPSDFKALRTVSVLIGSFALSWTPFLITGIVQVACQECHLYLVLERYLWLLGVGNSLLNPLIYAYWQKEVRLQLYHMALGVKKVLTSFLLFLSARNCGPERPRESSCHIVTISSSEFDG
How it was run: (§1)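 Anti-cAMP cryptate in lysis buffer was then added for 3 h at room temperature in the dark, and cAMP was read by HTRF. EC50 is the concentration giving 50% of the maximal OEA response; intrinsic activity is expressed as % of OEA (100%).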

[2] = Solubility of the compound in Japanese pharmacopoeia first fluid at pH 1.2; type: physicochemical
How it was run: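 Solubility was measured in Japanese Pharmacopoeia 1st fluid for dissolution testing, adjusted to pH 1.2.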

[3] = Solubility of the compound in FeSSIF; type: physicochemical
[4] = Metabolic stability in human liver microsomes assessed as parent compound remaining at 5 uM after 1 hr; type: ADME, Microsome; settings: read-out: Stability
How it was run: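 Compound (5 μM) was incubated with human liver microsomes ([…]) for 1 h. Percent of compound remaining was reported.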

[5] = Metabolic stability in rat liver microsomes assessed as parent compound remaining at 5 uM after 1 hr; type: ADME, Microsome; settings: read-out: Stability
How it was run: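 Compound (5 μM) was incubated with rat liver microsomes ([…]) for 1 h. Percent of compound remaining was reported.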

[6] = biological target: T2, Glucose-dependent insulinotropic receptor (Homo sapiens) (UniProt Q8TDV5); assay: Intrinsic activity at human GPR119 expressed in HEK293 cells assessed as intracellular cAMP accumulation after 30 mins by HTRF assay relative to oleoylethanolamide; type: functional, cell-based; how it was run: as §1
T2 sequence (whole entry): T1 sequence (Q8TDV5 whole entry)

EC50 [1]	solubility [2]	solubility [3]	remaining at 1 h, 5 µM [4]	remaining at 1 h, 5 µM [5]	Intrinsic activity [6]	SMILES
> 1000 nM	13 µM (≈ 6.21 µg/mL)	42.5 µM (≈ 20.3 µg/mL)			17%	Cc1c(O[C@H]2CC[C@]3(CC2)COC(C)(C)C3)ncnc1N(C)c1ccc(S(C)(=O)=O)cc1F
98 nM	0.7 µM (≈ 0.344 µg/mL)	4.3 µM (≈ 2.11 µg/mL)			61%	CC(C)c1c(Nc2ccc(S(C)(=O)=O)cc2F)ncnc1O[C@H]1CC[C@]2(CC1)COC(C)(C)C2
59 nM	< 0.5 µM	33.4 µM (≈ 15.5 µg/mL)			62%	Cc1c(Oc2ccc(S(C)(=O)=O)cc2F)ncnc1O[C@H]1CC[C@]2(CC1)COC(C)(C)C2
13 nM	5.3 µM (≈ 2.46 µg/mL)	15.8 µM (≈ 7.32 µg/mL)			91%	Cc1c(Nc2ccc(S(C)(=O)=O)cc2F)ncnc1O[C@H]1CC[C@]2(CC1)COC(C)(C)C2
42 nM	4.6 µM (≈ 2.2 µg/mL)	67.5 µM (≈ 32.2 µg/mL)			82%	CCc1c(Nc2ccc(S(C)(=O)=O)cc2F)ncnc1O[C@H]1CC[C@]2(CC1)COC(C)(C)C2

Continued, compound first:

SMILES	EC50 [1]	solubility [2]	solubility [3]	remaining at 1 h, 5 µM [4]	remaining at 1 h, 5 µM [5]	Intrinsic activity [6]
CN(c1ncnc2c1CCN2c1ccc(S(C)(=O)=O)cc1F)[C@H]1CC[C@]2(CC1)COC(C)(C)C2	39 nM	> 475 µM	75.3 µM (≈ 36.8 µg/mL)	99%	94%	118%
CC(O[C@H]1CC[C@]2(CC1)COC(C)(C)C2)c1nc(-c2ccc(S(C)(=O)=O)c(F)c2)no1 (some centres undefined)	89 nM					109%
CN(c1cc(N2CCc3cc(S(C)(=O)=O)ccc32)ncn1)[C@H]1CC[C@]2(CC1)COC(C)(C)C2	16 nM	418 µM (≈ 197 µg/mL)	24.3 µM (≈ 11.4 µg/mL)	89%	80%	108%
CC1(C)C[C@]2(CC[C@H](c3nc(COc4ccc(-n5cnnn5)cc4)cs3)CC2)CO1	85 nM					79%
CC1(C)C[C@]2(CC[C@H](Oc3ncnc4c3CCN4c3ccc(S(C)(=O)=O)cc3F)CC2)CO1	5 nM	18.9 µM (≈ 8.99 µg/mL)	15.2 µM (≈ 7.23 µg/mL)			90%
Cc1c(Nc2ccc(S(C)(=O)=O)cc2)ncnc1O[C@H]1CC[C@]2(CC1)COC(C)(C)C2	139 nM	4.4 µM (≈ 1.96 µg/mL)	8.6 µM (≈ 3.83 µg/mL)			92%
Cc1c(Nc2ccc(S(C)(=O)=O)cc2F)ncnc1N(C)[C@H]1CC[C@]2(CC1)COC(C)(C)C2	45 nM	> 475 µM	49.8 µM (≈ 23.7 µg/mL)	91%	93%	128%
Cc1c(Nc2ccc(C(=O)N(C)C)cc2F)ncnc1O[C@H]1CC[C@]2(CC1)COC(C)(C)C2	33 nM	128 µM (≈ 58.7 µg/mL)	65.2 µM (≈ 29.8 µg/mL)	77%	44%	101%
Cc1c(O[C@H]2CC[C@]3(CC2)COC(C)(C)C3)ncnc1N1CCc2cc(S(C)(=O)=O)ccc21	> 1000 nM	2.8 µM (≈ 1.32 µg/mL)	25.5 µM (≈ 12 µg/mL)			38%
CC1(C)C[C@]2(CC[C@H](Oc3cc(N4CCc5cc(S(C)(=O)=O)ccc54)ncn3)CC2)CO1	15 nM	7 µM (≈ 3.2 µg/mL)	19.8 µM (≈ 9.06 µg/mL)			87%
